Values after ≈ are worked out from the molar mass of the structure shown. Active and inactive are the calls of the source. No cut-off for these calls is given here.
Key:
[1] = Toxicity in multidrug-resistant Escherichia coli BW25113 assessed as growth inhibition by two-fold broth dilution method
[2] = Toxicity in multidrug-resistant Escherichia coli BW25113 harboring AcrB deletion mutant assessed as growth inhibition by two-fold broth dilution method
[3] = target: T1, Multidrug efflux pump subunit AcrB (Escherichia coli (strain K12)) (UniProt P31224); test: Inhibition of AcrB in multidrug-resistant Escherichia coli BW25113 assessed as potentiation of chloramphenicol-induced antibacterial activity by measuring chloramphenicol MIC at 16 ug/ml by checkerboard titration method (reference value: 8 ug/ml); details: dose 16.0 µg/ml
T1 sequence (whole entry): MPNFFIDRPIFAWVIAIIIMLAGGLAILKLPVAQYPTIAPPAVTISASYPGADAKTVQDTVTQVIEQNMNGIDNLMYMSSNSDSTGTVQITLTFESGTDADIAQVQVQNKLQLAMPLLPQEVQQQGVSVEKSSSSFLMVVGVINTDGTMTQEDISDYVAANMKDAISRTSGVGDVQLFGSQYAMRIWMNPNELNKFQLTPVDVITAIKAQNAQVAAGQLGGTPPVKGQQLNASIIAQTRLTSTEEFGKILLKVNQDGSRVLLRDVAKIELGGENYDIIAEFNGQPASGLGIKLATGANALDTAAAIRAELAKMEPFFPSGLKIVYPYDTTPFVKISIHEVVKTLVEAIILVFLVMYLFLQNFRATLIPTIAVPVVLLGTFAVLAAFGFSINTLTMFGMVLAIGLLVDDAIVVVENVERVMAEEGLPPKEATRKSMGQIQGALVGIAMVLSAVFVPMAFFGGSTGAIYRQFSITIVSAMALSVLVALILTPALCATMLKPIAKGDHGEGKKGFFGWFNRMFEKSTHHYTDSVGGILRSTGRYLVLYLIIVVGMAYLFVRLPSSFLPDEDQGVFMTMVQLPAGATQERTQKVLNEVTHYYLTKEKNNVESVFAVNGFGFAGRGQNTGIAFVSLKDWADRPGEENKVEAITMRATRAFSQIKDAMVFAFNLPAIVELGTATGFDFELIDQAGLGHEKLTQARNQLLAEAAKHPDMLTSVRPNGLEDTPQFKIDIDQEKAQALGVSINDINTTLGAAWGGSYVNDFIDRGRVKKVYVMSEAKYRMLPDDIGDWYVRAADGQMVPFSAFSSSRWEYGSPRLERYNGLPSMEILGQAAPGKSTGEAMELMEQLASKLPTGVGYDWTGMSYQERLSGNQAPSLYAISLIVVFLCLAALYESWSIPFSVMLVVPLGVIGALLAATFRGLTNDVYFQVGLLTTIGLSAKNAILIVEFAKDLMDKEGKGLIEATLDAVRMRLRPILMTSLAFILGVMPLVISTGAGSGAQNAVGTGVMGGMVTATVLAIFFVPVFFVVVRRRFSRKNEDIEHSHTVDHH

[4] = target: T1, Multidrug efflux pump subunit AcrB (Escherichia coli (strain K12)); test: Inhibition of AcrB in multidrug-resistant Escherichia coli BW25113 assessed as potentiation of chloramphenicol-induced antibacterial activity by measuring chloramphenicol MIC at 32 ug/ml by checkerboard titration method (reference value: 8 ug/ml); details: dose 32.0 µg/ml
[5] = target: T1, Multidrug efflux pump subunit AcrB (Escherichia coli (strain K12)); test: Inhibition of AcrB in multidrug-resistant Escherichia coli BW25113 assessed as potentiation of chloramphenicol-induced antibacterial activity by measuring chloramphenicol MIC at 128 ug/ml by checkerboard titration method (reference value: 8 ug/ml); details: dose 128.0 µg/ml
[6] = target: T1, Multidrug efflux pump subunit AcrB (Escherichia coli (strain K12)); test: Inhibition of AcrB in multidrug-resistant Escherichia coli BW25113 assessed as potentiation of erythromycin-induced antibacterial activity by measuring erythromycin MIC at 32 ug/ml by checkerboard titration method (reference value: 64 ug/ml); details: dose 32.0 µg/ml
[7] = target: T1, Multidrug efflux pump subunit AcrB (Escherichia coli (strain K12)); test: Inhibition of AcrB in multidrug-resistant Escherichia coli BW25113 assessed as potentiation of erythromycin-induced antibacterial activity by measuring erythromycin MIC at 128 ug/ml by checkerboard titration method (reference value: 64 ug/ml); details: dose 128.0 µg/ml
[8] = target: T1, Multidrug efflux pump subunit AcrB (Escherichia coli (strain K12)); test: Inhibition of AcrB in multidrug-resistant Escherichia coli BW25113 assessed as potentiation of tetraphenylphosphonium-induced antibacterial activity by measuring tetraphenylphosphonium MIC at 8 ug/ml by checkerboard titration method (reference value: 1024 ug/ml); details: dose 8.0 µg/ml
[9] = target: T1, Multidrug efflux pump subunit AcrB (Escherichia coli (strain K12)); test: Inhibition of AcrB in multidrug-resistant Escherichia coli BW25113 assessed as potentiation of tetraphenylphosphonium-induced antibacterial activity by measuring tetraphenylphosphonium MIC at 32 ug/ml by checkerboard titration method (reference value: 1024 ug/ml); details: dose 32.0 µg/ml
[10] = target: T1, Multidrug efflux pump subunit AcrB (Escherichia coli (strain K12)); test: Inhibition of AcrB in multidrug-resistant Escherichia coli BW25113 assessed as potentiation of tetraphenylphosphonium-induced antibacterial activity by measuring tetraphenylphosphonium MIC at 64 ug/ml by checkerboard titration method (reference value: 1024 ug/ml); details: dose 64.0 µg/ml
[11] = target: T1, Multidrug efflux pump subunit AcrB (Escherichia coli (strain K12)); test: Inhibition of AcrB in multidrug-resistant Escherichia coli BW25113 assessed as potentiation of levofloxacin-induced antibacterial activity by measuring levofloxacin MIC at 8 ug/ml by checkerboard titration method (reference value: 0.06 ug/ml); details: dose 8.0 µg/ml
[12] = target: T1, Multidrug efflux pump subunit AcrB (Escherichia coli (strain K12)); test: Inhibition of AcrB in Escherichia coli BW25113 assessed as reduction in glucose-induced nile red efflux at 100 uM preincubated for 15 mins followed by nile red addition and incubated for 3 hrs in shaker in presence of CCCP by fluorimetric analysis; details: time 3.25 hrs
Summary of the method: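 Wild-type and AcrB-deleted cells were preloaded with Nile Red, with or without compound. Fluorescence was recorded, and efflux was triggered at 100 s with 0.2% glucose. Traces were compared with the deletion-strain level. Triplicate experiments used different cell batches.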

Cell membrane = test: Induction of inner membrane permeabilization in wild type Escherichia coli BW25113 assessed as perturbation of proton motive force at 128 ug/ml measured after 10 mins in presence of CCCP and glucose by Di0C2(3) probe based fluorescence assay; details: escherichia coli bw25113, 10 min, dose 128 µg/ml
Summary of the method: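 Cell suspensions were left untreated or exposed to 8-128 µg/mL compound for 10 min. DiOC₂(3) was then added and fluorescence followed to a plateau. Cells were re-energized with 0.5% glucose, and the rise in fluorescence was read as membrane-potential build-up. CCCP was added last to dissipate the potential.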

[13] = target: T1, Multidrug efflux pump subunit AcrB (Escherichia coli (strain K12)); details: Escherichia coli BW25113; dose 8.0 µg/ml
[14] = target: T1, Multidrug efflux pump subunit AcrB (Escherichia coli (strain K12)); details: Escherichia coli BW25113; dose 32.0 µg/ml
[15] = target: T1, Multidrug efflux pump subunit AcrB (Escherichia coli (strain K12)); details: Escherichia coli BW25113; dose 64.0 µg/ml
[16] = target: T1, Multidrug efflux pump subunit AcrB (Escherichia coli (strain K12)); details: Escherichia coli BW25113; dose 128.0 µg/ml

Row | SMILES | MIC [1] | MIC [2] | MIC [3] | MIC [4] | MIC [5] | MIC [6] | MIC [7] | MIC [8] | MIC [9] | MIC [10] | MIC [11] | inhibition [12] | Activity (Cell membrane) | MIC [13] | MIC [14] | MIC [15] | MIC [16]
1 | CC1(C)CCc2c(Cn3cnnn3)cc3c(OCc4ccc(OC(F)(F)F)cc4)cccc3c2O1 | > 512 µg/mL | > 128 µg/mL | 8 µg/mL | 8 µg/mL | 4 µg/mL | 64 µg/mL | 32 µg/mL | 1020 µg/mL | 1020 µg/mL | 1020 µg/mL | 0.06 µg/mL | Active | Not Active | 16 µg/mL (≈ 33 µM) | 16 µg/mL (≈ 33 µM) | 16 µg/mL (≈ 33 µM) | 16 µg/mL (≈ 33 µM)
2 | CC1(C)CCc2c(Cn3cnnn3)cc3c(OCc4ccc([N+](=O)[O-])cc4)cccc3c2O1 | > 512 µg/mL | > 128 µg/mL | 8 µg/mL | 8 µg/mL | 8 µg/mL | 64 µg/mL | 64 µg/mL | 1020 µg/mL | 1020 µg/mL | 1020 µg/mL | 0.06 µg/mL | Active | Not Active | 16 µg/mL (≈ 35.9 µM) | 16 µg/mL (≈ 35.9 µM) | 16 µg/mL (≈ 35.9 µM) | 16 µg/mL (≈ 35.9 µM)
3 | CC1(C)CCc2c(-c3nnco3)cc3c(OCc4ccc(C#N)cc4)cccc3c2O1 | > 512 µg/mL | > 128 µg/mL | 4 µg/mL | 4 µg/mL | 2 µg/mL | 64 µg/mL | 32 µg/mL | 1020 µg/mL | 1020 µg/mL | 512 µg/mL | 0.06 µg/mL |  | Not Active | 16 µg/mL (≈ 38.9 µM) | 16 µg/mL (≈ 38.9 µM) | 16 µg/mL (≈ 38.9 µM) | 16 µg/mL (≈ 38.9 µM)
4 | COc1cccc(COc2cccc3c4c(c(C(=O)O)cc23)CCC(C)(C)O4)c1 | > 512 µg/mL | > 128 µg/mL | 8 µg/mL | 8 µg/mL | 4 µg/mL | 32 µg/mL | 16 µg/mL | 1020 µg/mL | 1020 µg/mL | 512 µg/mL | 0.06 µg/mL | Active | Not Active | 16 µg/mL (≈ 40.8 µM) | 16 µg/mL (≈ 40.8 µM) | 16 µg/mL (≈ 40.8 µM) | 16 µg/mL (≈ 40.8 µM)
5 | CC1(C)CCc2c(Cn3cnnn3)cc3c(OCc4ccccc4)cccc3c2O1 | > 512 µg/mL | > 128 µg/mL | 8 µg/mL | 8 µg/mL | 4 µg/mL | 64 µg/mL | 64 µg/mL | 1020 µg/mL | 1020 µg/mL | 1020 µg/mL | 0.06 µg/mL | Active | Not Active | 16 µg/mL (≈ 40 µM) | 16 µg/mL (≈ 40 µM) | 16 µg/mL (≈ 40 µM) | 16 µg/mL (≈ 40 µM)
